# Screens: PubChem, Sanford-Burnham Center for Chemical Genomics
# APJ antagonist: antagonists of human APJ apelin receptor. P35414. CHO-K1 APJ beta-arrestin complementation, luminescence. inhibition, % at 20 µM. actives 0.32% (n = 330,000);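 active means inhibition above about 40% at 20 µM, limit read from the data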;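 further: cells challenged with 10 nM apelin-13 agonist together with compound; plate controls were apelin-13 plus DMSO wells for no effect and DMSO wells lacking apelin-13 for full effect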
# EBI2 block: EBI2 (human) antagonism | EBI2 beta-arrestin recruitment, luminescence, 7a,25-OHC stimulated | inhibition, % at 5 µM | actives 0.81% (n = 360,000) | AID 651636; in the data active means inhibition above about 38%;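 further: enzyme fragment complementation signal reports receptor beta-arrestin coupling in cells; 0% = agonist plus DMSO wells and 100% = wells without agonist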
# CXCR6 inh: blocks human CXCR6 beta-arrestin recruitment; inhibition, % at 20 µM; CHO-K1 PathHunter CXCR6 beta-arrestin, luminescence; actives 0.36% (n = 360,000); O00574; in the data active means inhibition above about 34%, passing the limit was not always enough;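 further: antagonist mode with CXCL16 agonist at 10 nM final; 0% = 10 nM CXCL16 with DMSO and 100% = unstimulated wells without agonist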
# APJ agonist: APJ receptor agonism | activation, % at 20 µM | CHO-K1 APJ PathHunter beta-arrestin, luminescence; 0% DMSO wells, 100% apelin | AID 2520 | actives 0.11% (n = 330,000);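 active means activation more than six SD over the plate average, tested at 20 µM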;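 further: 0% = DMSO alone and 100% = apelin-13 at 10 nM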
#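 Test system: CHO-K1 APJ beta-arrestin complementation cell line | Compound: Single test compound dose, 20 µM final, 1% DMSO | Incubation: Compound 90 min 25 °C, reagent 1 h | Measured by: beta-gal luminescence | Read-out basis: APJ–arrestin association signal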
# CCR6 antagonist: blocks CCL20-driven beta-arrestin recruitment at human CCR6; CHO-K1 CCR6 PathHunter beta-arrestin, luminescence, CCL20-stimulated; inhibition, % at 20 µM; actives 0.49% (n = 340,000); AID 493098;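 active means compounds whose inhibition of the agonist-driven luminescence signal at 20 µM reaches about 50%, limit read from the data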;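 further: cells stimulated with CCL20 at 14 nM final; plate controls were DMSO with CCL20 for no effect and DMSO without agonist for full effect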
# Target sequence (P51684 whole entry, looked up): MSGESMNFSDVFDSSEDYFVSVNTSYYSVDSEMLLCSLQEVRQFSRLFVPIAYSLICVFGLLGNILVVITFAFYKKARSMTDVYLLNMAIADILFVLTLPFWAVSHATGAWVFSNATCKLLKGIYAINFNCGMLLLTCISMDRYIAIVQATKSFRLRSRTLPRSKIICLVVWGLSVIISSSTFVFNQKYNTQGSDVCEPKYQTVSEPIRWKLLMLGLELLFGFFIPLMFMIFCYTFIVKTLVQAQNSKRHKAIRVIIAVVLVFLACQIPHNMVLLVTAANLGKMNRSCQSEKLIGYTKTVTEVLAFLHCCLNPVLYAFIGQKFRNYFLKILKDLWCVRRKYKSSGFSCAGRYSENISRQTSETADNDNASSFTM
# CXCR6 antag conf: CXCR6 antagonism confirmation, single concentration. inhibition, % at 20 µM. shares compounds with CXCR6 inh. CHO-K1 CXCR6 PathHunter beta-arrestin, luminescence. actives 65% (n = 700);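 active means mean inhibition over four retests above 40%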;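 further: receptor stimulated with 10 nM CXCL16 agonist; beta-galactosidase fragment complementation upon beta-arrestin recruitment to receptor; plate controls were CXCL16 plus DMSO for no effect and DMSO without CXCL16 for full effect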
# * = called active by the depositor; x = no result shown. Compounds with a hit are over-represented: about 1.5% of the library has one in this group of screens.
SMILES,APJ antagonist,EBI2 block,CXCR6 inh,APJ agonist,CCR6 antagonist,CXCR6 antag conf
CCN(CC(=O)NC(C)(C)C)C(=O)COc1c(Cl)cc(Cl)c2ccc(C)nc12,6,-16,33*,-3,x,37
Cn1c(=O)[nH]c(=O)c2c1nc(SCC(O)CO)n2Cc1ccccc1Cl (stereo unspecified),-12,-7,10,-4,18,x
N#Cc1c(C#N)c(SSc2c(C#N)c(C#N)c(N)n2-c2ccccc2)n(-c2ccccc2)c1N,x,-17,101*,x,109*,85*
COc1ccccc1NC(=O)Cc1nnc(SCC(=O)NC2CCCC2)n1C,3,1,-4,3,8,x
Clc1nc(-c2ccccn2)nc2scc(-c3ccccc3)c12,16,61*,51*,2,14,25
Cn1cnc([N+](=O)[O-])c1S(=O)(=O)c1cccc(Cl)c1,36,21,49*,-3,59*,65*
CS(=O)(=O)c1ccc(Cl)c(NC(=O)C2CCCN(C(=O)c3ccc(Cl)cc3)C2)c1 (stereo unspecified),12,11,8,-5,-5,x
CS(=O)(=O)N(CC(=O)Nc1ccccc1C(=O)N1CCOCC1)c1cccc(F)c1,10,8,-3,-3,2,x
COc1cnc(-c2ccccc2)nc1Oc1cccc(C)c1C,6,11,11,-4,34,x
CC(=O)Nc1ccc2c(c1)Cc1cc(N3C(=O)C=CC3=O)ccc1-2,x,25,99*,x,115*,72*
COc1ccc(CCNC(=O)COC(=O)Cc2ccc(OC)cc2)cc1,-20,16,63*,-4,11,1
COc1ccc(C[C@@H]2OC3(C=CC(=O)C=C3)O[C@H]2Cc2ccc(OC)cc2)cc1,x,88*,83*,x,107*,84*
O=S(=O)(NC(=S)c1ccccc1)c1ccc(F)cc1,27,1,76*,-1,-9,0
O=C1C=CC(=O)N1c1ccc2c(c1)C(NC(=O)C(F)(F)F)c1ccccc1-2 (stereo unspecified),x,16,79*,x,108*,32
C#CCOCCOCCOCCNc1nc(N2CCOCC2)nc(N2CCN(C(=O)CCCCCCCCCCNC(=O)[C@@H]([C@H](C)CC)n3cc(CCCCCN)nn3)CC2)n1,14,-6,1,1,13,x
CNc1ccc(/C=C(\C#N)c2ccccn2)cc1[N+](=O)[O-],3,5,6,-3,9,x
Cc1cc(C)c(OCC(=O)Nc2nc(-c3ccccn3)cs2)c(C)c1,-9,-12,52*,-4,x,39
O=C(NCCCN1CCOCC1)c1cc2c(s1)CSC2,13,5,44*,-3,-7,-9
Cc1cccc(CS(=O)(=O)c2ncc(Cl)c(C(=O)NCc3ccccc3)n2)c1,16,30,57*,-3,48,64*
CC(C)CC1C(=O)N(Cc2cn(CC3CCCCC3)nn2)CCS(=O)(=O)N1Cc1ccc(-c2ccc(Cl)c(Cl)c2)cc1 (stereo unspecified),x,17,104*,x,x,15
O=c1c2ccccc2sn1-c1ccc(S(=O)(=O)N2CCCCC2)cc1,-30,5,-4,3,9,x
CC(=NNC(=S)N1CCCCC1)c1cccc(C)n1,x,2,43*,x,23,20
Cc1ccc2c(Cl)cc(Cl)c(O)c2n1,x,30,49*,x,97*,70*
COc1ccc(/C(N)=N/OC(=O)c2cccc([N+](=O)[O-])c2)cc1OC,-38,5,-8,20,-3,x
C=CCN(CC=C)C(=O)Nc1cc(OC)ccc1OC,x,6,-3,x,3,x
SMILES,APJ antagonist,EBI2 block,CXCR6 inh,APJ agonist,CCR6 antagonist,CXCR6 antag conf
C=C1CC(COc2cc(=O)oc3ccccc23)(c2ccccc2)OC1=O (stereo unspecified),x,52*,89*,x,100*,90*
C[C@@H]1CC=C[C@@H]2[C@H]1C(=O)N(Cc1ccccc1)[C@H]2c1ccccc1Br,x,20,35*,x,7,5
CCN(CC)c1ccc(CN(C(=O)c2cccs2)C2CCS(=O)(=O)C2)cc1 (stereo unspecified),16,5,5,-1,-15,x
N#CCc1nc2ccccc2c(=O)[nH]1,32,-16,8,-1,6,x
CCOC(=O)N1CCN(S(=O)(=O)c2cccc3ccc(C)nc23)CC1,0,-4,84*,1,-3,15
COC(=O)C(O)(NC(=O)NC(C)=O)C(F)(F)F (stereo unspecified),8,-1,8,-1,-3,x
CC(=O)c1ccc(S(=O)(=O)N2CCN(CC(=O)Nc3ccnn3C3CCCC3)CC2)cc1,x,6,-2,x,2,x
O=C(CC[C@H]1O[C@@H](n2ccc(=O)[nH]c2=O)[C@H](O)[C@@H]1O)N[C@@H](Cc1ccccc1)C(=O)NCc1ccccc1,x,-6,-1,x,x,x
FC(F)Sc1ccc(NC(=S)NC2CCCCC2)cc1,-5,7,57*,2,-11,4
Cc1[nH]n(-c2ccccc2)c(=S)c1C=NCCCN=Cc1c(C)[nH]n(-c2ccccc2)c1=S,-29,7,54*,0,74*,74*
Cc1cccc(C(=O)NCC(=O)N2CCCC2)c1,12,-13,40*,0,0,5
Cc1ccc(NS(=O)(=O)c2cc([N+](=O)[O-])ccc2NNC(=S)Nc2cc(C)ccc2C)c(C)c1,53*,13,63*,-8,86*,64*
COc1ccc(CCNC(=O)c2ccc(OCc3c(C)noc3C)c(OC)c2)cc1,2,-5,3,1,6,x
Cc1ccc2c(C)ccc(O)c2n1,35,-11,65*,-6,83*,76*
C#CCNc1cc(-c2ccccc2)nc2ncnn12,9,-10,1,-2,-7,x
NS(=O)(=O)c1ccc(CCNc2ccn3nc(-c4cccc(C(F)(F)F)c4)cc3n2)cc1,x,28,-24,x,x,x
Cc1cc(S(=O)(=O)c2ccc([N+](=O)[O-])cn2)ccc1Br,-35,13,16,19,-6,x
COc1cc(/C=C/C(O)=C/C(=O)/C=C/c2ccc(O)cc2)ccc1O,4,13,40*,-9,61*,45*
COC(=O)[C@]12CCCCC=C1N(Cc1ccc3c(c1)OCO3)C(=O)[C@H](CC(=O)NCCCN1CCCC1=O)C2,x,-5,x,x,x,x
CCc1nnc(NS(=O)(=O)c2ccc(NS(=O)(=O)c3ccccc3[N+](=O)[O-])cc2)s1,3,0,-30,-2,-2,x
CS(=O)(=O)c1ccc(C(=O)OCc2nnc(-c3ccccc3)o2)cc1[N+](=O)[O-],x,56*,64*,x,62*,76*
O=[N+]([O-])c1ccc(C=CC=Cc2ccccc2)cc1,x,1,2,x,x,x
